From ChEMBL document CHEMBL1208742, “Synthesis and evaluation of beta-carboline derivatives as inhibitors of human immunodeficiency virus” (Bioorg Med Chem Lett, 2010)
The source made the active and inactive calls. No cut-off for these calls is given here.

Assays:
[1] = test system: Human immunodeficiency virus 1; assay: Antiviral activity against HIV1 NL4.3 infected in human CEM-GFP cells assessed as inhibition p24 antigen production at non cytotoxic concentration after 8 days by ELISA; format: functional
How it was run: (§1)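 CEM-GFP T cells carry a stably integrated LTR-driven GFP gene that is trans-activated by Tat on infection. Cells were infected with HIV-1 NL4.3 at MOI 0.05 and incubated with compound for up to 8 days post infection. Viral p24 was read by ELISA. Line 2 was tested at each compound's non-cytotoxic concentration. IC50 is 50% protection from virus, n = 3.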

[2] = Cytotoxicity against human CEM cells expressing green fluorescent protein assessed as oncytotoxic concentration by MTT assay; format: cell-based, CCRF-CEM; conditions: read-out: Activity
How it was run: (§2)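 MTT cell viability assay in CEM-GFP cells. CC50 is the concentration reducing proliferation by 50%, n = 3. The non-cytotoxic concentration was chosen from these MTT results for the antiviral testing.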

[3] = Therapeutic index, ratio of CC50 for human CEM cells expressing green fluorescent protein to IC50 for HIV1 NL4.3; format: cell-based, CCRF-CEM; conditions: read-out: TI
How it was run: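 Therapeutic index is CC50 (MTT proliferation in CEM-GFP cells, n = 3) divided by IC50 (p24 ELISA protection of HIV-1 NL4.3-infected CEM-GFP cells, n = 3).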

[4] = test system: Human immunodeficiency virus 1; assay: Antiviral activity against HIV1 NL4.3 infected in human CEM-GFP cells assessed as inhibition p24 antigen production after 8 days by ELISA; format: functional, organism-based; conditions: Human immunodeficiency virus 1, NL4.3, CEM-GFP, 192 h; how it was run: as §1
[5] = Cytotoxicity against human CEM cells expressing green fluorescent protein by MTT assay; format: cell-based, CCRF-CEM; how it was run: as §2

Row | Structure (SMILES) | inhibition [1] | MNTC [2] | further results
1 | CCCCn1c2ccccc2c2cc(C(=O)N3CCSCC3)nc(C)c21 | inactive | 1.36 µM | 
2 | Cc1nc(C(=O)N2CCSCC2)cc2c3ccccc3n(Cc3ccccc3)c12 | inactive | 6.22 µM | 
3 | CC(C)=CCn1c2ccccc2c2cc(C(=O)N3CCSCC3)nc(C)c21 | inactive | 19.8 µM | 
4 | C#CCn1c2ccccc2c2cc(C(=O)N3CCSCC3)nc(C)c21 | inactive | 21.5 µM | 
5 | CC1=NC(C(=O)O)Cc2c1[nH]c1ccccc21 (centres undefined) |  | 17.5 µM | inhibition (INH) [1]: 16.48%
6 | Cc1nc(C(=O)N2CCCCC2)cc2c1[nH]c1ccccc12 | inactive | 1.71 µM | 
7 | Cc1nc(C(=O)N2CCOCC2)cc2c1[nH]c1ccccc12 | inactive | 27.1 µM | 
8 | CCCCn1c2ccccc2c2cc(C(=O)OC)nc(C)c21 | inactive | 1.69 µM | 
9 | COC(=O)c1cc2c3ccccc3n3c(=O)ccc(n1)c23 | inactive | 3.59 µM | 
10 | CCCn1c2ccccc2c2cc(C(=O)OC)nc(C)c21 | inactive | 3.54 µM | 
11 | COC(=O)c1cc2c([nH]c3ccccc32)c(C=O)n1 |  | 9.83 µM | selectivity ratio [3]: 7; IC50 [4]: 2.9 µM; CC50 [5]: 20.3 µM
12 | COC(=O)c1cc2c([nH]c3ccccc32)c(C)n1 |  | 4.17 µM | inhibition (INH) [1]: 21.3%
13 | CCCCC1(C(=O)OC)Cc2c([nH]c3ccccc23)C(C)=N1 (centres undefined) |  | 8.39 µM | inhibition (INH) [1]: 12.17%
14 | Cc1nc(C(=O)N2CCSCC2)cc2c1[nH]c1ccccc12 |  | 1.61 µM | inhibition (INH) [1]: 16.9%
15 | COC(=O)c1cc2c3ccccc3n(C)c2c(C)n1 | inactive | 19.7 µM | 
16 | Cc1nc(C(=O)N2CCSCC2)cc2c3ccccc3n(Cc3ccc(F)cc3)c12 | inactive | 23.8 µM | 
17 | CCCCn1c2c(c3ccccc31)CC(CCCC)(C(=O)OC)N=C2C (centres undefined) | inactive | 14.1 µM | 
18 | COC(=O)c1cc2c3ccccc3n(Cc3ccccc3)c2c(C)n1 | inactive | 15.1 µM | 
19 | Cc1cn([C@H]2C[C@H](N=[N+]=[N-])[C@@H](CO)O2)c(=O)[nH]c1=O [ZIDOVUDINE] |  |  | IC50 [4]: 1.04 µM; CC50 [5]: 23 µM
20 | COC(=O)C1Cc2c([nH]c3ccccc23)C(C)=N1 (centres undefined) |  | 18.6 µM | inhibition (INH) [1]: 17.26%
21 | CCn1c2ccccc2c2cc(C(=O)OC)nc(C)c21 | inactive | 3.73 µM | 
